Source: ChEMBL document CHEMBL1147484, “SAR of benzoylpyridines and benzophenones as p38alpha MAP kinase inhibitors with oral activity” (Bioorg Med Chem Lett, 2004)
pIC50: −log10 of the molar value.

What was measured:
Mus musculus [1] = assay: Inhibition of […] induced TNF-alpha release in mice upon oral administration; type: functional
[2] = target: Mitogen-activated protein kinase 14 (Mus musculus, UniProt P47811); assay: Inhibition of murine His-Mitogen-activated protein kinase p38 alpha phosphorylation.
Cytochrome P450 2C9 = Cytochrome P450 2C9 (Homo sapiens, UniProt P11712); assay: Inhibition of human cytochrome P450 2C9; type: ADME
[3] = target: Prostaglandin G/H synthase 1 (Homo sapiens, UniProt P23219); assay: Inhibition of human prostaglandin G/H synthase 1
[4] = target: Mitogen-activated protein kinase 9 (Homo sapiens, UniProt P45984); assay: Inhibit of human c-Jun N-terminal kinase 2
Cytochrome P450 3A4 = Cytochrome P450 3A4 (Homo sapiens, UniProt P08684); assay: Inhibition of human cytochrome P450 3A4; type: ADME
Cytochrome P450 1A2 = target: T1, Cytochrome P450 1A2 (Homo sapiens, UniProt P05177); assay: Inhibition of human cytochrome P450 1A2; type: ADME
T1 sequence (P05177 whole entry): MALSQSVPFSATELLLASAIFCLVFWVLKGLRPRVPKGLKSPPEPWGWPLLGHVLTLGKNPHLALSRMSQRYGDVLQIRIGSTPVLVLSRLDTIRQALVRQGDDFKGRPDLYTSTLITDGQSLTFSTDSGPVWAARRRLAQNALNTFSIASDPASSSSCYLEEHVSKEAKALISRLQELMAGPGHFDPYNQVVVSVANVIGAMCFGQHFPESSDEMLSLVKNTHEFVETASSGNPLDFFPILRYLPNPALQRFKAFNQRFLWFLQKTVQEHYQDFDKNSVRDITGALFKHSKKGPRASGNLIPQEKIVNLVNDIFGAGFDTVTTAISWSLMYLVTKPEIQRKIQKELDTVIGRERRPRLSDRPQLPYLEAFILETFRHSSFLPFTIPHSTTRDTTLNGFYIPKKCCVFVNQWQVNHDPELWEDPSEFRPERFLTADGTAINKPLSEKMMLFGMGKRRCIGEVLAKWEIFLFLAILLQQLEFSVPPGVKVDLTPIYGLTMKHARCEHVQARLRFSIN

Cytochrome P450 2D6 = Cytochrome P450 2D6 (Homo sapiens, UniProt P10635); assay: Inhibition of human cytochrome P450 2D6; type: ADME
Rattus norvegicus [5] = assay: Percent swelling of joints in rats immunized with Mycobacterium tuberculosis was determined on day 20 after 25 mg/kg peroral administration; type: functional; details: route oral
How it was run: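 Female Wistar rats immunized with Mycobacterium tuberculosis at day 0 (adjuvant-induced arthritis); oral dosing 25 mg/kg twice daily from day 14 to 20; joint swelling measured on day 20, expressed as % inhibition of swelling.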

[6] = Volume of distribution in steady state was determined in rat; type: ADME, organism-based; details: in vivo, read-out: Vss
How it was run: (§1)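 Pharmacokinetics were determined in rat. Cmax was measured after a 1 mg/kg oral dose. Oral bioavailability, terminal half-life and steady-state volume of distribution (Vss, L/kg) were reported.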

[7] = Oral bioavailability; type: ADME, organism-based; details: rat, in vivo; how it was run: as §1
Rattus norvegicus [8] = assay: Dose required to inhibit bovine nasalseptum type II collagen induced arthritis in rats after administration on day 13; type: functional; details: 312 h
[9] = Peak plasma concentration at 1 mg/kg peroral administration; type: ADME, organism-based; design: dose 1 mg/kg, route oral; details: rat, po; how it was run: as §1
Mus musculus [10] = assay: Dose required to inhibit […] induced TNF-alpha release in mice upon oral administration; type: functional
[11] = target: Cyclin-dependent kinase 1 (Homo sapiens) (UniProt P06493); assay: Inhibition of human cyclin-dependent kinase 1 at 10 uM
[12] = target: Insulin-like growth factor 1 receptor (Homo sapiens) (UniProt P08069); assay: Inhibition of human insulin-like growth factor I receptor at 10 uM
[13] = target: Mast/stem cell growth factor receptor Kit (Homo sapiens) (UniProt P10721); assay: Inhibition of human c-Kit kinase; details: concentration not given here
[14] = target: Proto-oncogene tyrosine-protein kinase Src (Homo sapiens) (UniProt P12931); assay: Inhibition of human c-Src at 10 uM
[15] = target: Fibroblast growth factor receptor (Homo sapiens) (UniProt P22607+P11362+P22455+P21802); assay: Inhibitory activity against human FGFR at 10 uM; type: protein assay
[16] = target: T2, Epidermal growth factor receptor (Homo sapiens, UniProt P00533); details: 10 uM
[17] = target: T2, Epidermal growth factor receptor; assay: (§2) Inhibition of human Epidermal growth factor receptor
[18] = target: Hepatocyte growth factor receptor (Homo sapiens, UniProt P08581); assay: Inhibit of human Met proto-oncogene tyrosine kinase
[19] = target: RAF proto-oncogene serine/threonine-protein kinase (Homo sapiens) (UniProt P04049); assay: Inhibition of human RAF proto-oncogene serine/threonine-protein kinase at 10 uM
[20] = target: T2, Epidermal growth factor receptor; assay: as §2; remark: listed apart in the source

T2 sequence (P00533 whole entry): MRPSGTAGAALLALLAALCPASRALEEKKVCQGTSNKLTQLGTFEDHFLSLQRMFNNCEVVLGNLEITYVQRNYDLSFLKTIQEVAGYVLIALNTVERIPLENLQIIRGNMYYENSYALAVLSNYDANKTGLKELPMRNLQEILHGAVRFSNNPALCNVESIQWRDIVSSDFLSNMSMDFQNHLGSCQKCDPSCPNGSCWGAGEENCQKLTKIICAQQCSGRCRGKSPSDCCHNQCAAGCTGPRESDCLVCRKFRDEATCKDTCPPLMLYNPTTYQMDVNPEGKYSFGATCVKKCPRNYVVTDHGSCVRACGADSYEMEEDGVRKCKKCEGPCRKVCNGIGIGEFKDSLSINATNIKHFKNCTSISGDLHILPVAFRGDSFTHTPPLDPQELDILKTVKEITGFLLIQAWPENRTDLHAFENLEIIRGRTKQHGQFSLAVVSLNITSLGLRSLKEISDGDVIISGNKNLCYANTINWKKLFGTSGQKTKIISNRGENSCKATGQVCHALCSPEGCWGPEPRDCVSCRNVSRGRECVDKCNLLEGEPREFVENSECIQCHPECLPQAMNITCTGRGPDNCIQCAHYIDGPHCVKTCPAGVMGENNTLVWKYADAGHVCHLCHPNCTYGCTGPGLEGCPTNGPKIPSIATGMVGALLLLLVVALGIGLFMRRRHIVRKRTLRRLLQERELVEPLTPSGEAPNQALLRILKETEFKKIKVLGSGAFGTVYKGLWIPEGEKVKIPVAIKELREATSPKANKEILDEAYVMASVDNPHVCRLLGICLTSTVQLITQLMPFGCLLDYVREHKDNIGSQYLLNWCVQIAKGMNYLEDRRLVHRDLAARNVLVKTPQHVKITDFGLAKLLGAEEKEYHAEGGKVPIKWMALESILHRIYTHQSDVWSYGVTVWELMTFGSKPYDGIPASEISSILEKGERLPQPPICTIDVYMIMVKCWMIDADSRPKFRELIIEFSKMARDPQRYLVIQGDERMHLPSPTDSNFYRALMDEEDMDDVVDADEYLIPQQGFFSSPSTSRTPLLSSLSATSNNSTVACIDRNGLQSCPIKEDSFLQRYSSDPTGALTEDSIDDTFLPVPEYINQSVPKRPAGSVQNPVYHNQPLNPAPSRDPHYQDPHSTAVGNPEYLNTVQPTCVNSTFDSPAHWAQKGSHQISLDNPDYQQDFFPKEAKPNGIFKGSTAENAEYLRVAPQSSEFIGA
Mitogen-activated protein kinase 14, sequence (P47811 whole entry): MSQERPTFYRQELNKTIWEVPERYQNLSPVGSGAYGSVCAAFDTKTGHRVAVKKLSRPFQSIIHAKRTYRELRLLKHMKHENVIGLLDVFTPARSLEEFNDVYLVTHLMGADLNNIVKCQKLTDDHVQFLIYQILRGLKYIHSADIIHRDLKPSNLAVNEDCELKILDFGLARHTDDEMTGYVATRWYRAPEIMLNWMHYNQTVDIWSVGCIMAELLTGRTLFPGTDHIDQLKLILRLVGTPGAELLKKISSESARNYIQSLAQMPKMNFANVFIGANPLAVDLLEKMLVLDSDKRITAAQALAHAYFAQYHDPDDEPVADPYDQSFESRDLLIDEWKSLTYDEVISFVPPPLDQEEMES
Proto-oncogene tyrosine-protein kinase Src (Homo sapiens), sequence (P12931 2-536 limits assumed): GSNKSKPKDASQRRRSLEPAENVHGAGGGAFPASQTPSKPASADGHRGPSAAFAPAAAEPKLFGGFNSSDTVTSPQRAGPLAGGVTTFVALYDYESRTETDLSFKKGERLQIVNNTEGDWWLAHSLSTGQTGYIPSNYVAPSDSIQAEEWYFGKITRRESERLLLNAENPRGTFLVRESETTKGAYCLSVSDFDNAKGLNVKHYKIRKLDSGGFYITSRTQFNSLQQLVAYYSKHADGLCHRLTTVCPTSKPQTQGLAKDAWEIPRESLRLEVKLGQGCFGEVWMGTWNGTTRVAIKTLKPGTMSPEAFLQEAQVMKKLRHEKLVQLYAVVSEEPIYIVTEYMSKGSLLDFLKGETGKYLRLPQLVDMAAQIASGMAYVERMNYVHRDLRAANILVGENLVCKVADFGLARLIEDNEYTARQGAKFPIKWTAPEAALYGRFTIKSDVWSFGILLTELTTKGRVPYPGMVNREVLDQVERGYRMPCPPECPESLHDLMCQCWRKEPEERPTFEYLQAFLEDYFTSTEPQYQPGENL
Cytochrome P450 2C9, sequence (P11712 whole entry): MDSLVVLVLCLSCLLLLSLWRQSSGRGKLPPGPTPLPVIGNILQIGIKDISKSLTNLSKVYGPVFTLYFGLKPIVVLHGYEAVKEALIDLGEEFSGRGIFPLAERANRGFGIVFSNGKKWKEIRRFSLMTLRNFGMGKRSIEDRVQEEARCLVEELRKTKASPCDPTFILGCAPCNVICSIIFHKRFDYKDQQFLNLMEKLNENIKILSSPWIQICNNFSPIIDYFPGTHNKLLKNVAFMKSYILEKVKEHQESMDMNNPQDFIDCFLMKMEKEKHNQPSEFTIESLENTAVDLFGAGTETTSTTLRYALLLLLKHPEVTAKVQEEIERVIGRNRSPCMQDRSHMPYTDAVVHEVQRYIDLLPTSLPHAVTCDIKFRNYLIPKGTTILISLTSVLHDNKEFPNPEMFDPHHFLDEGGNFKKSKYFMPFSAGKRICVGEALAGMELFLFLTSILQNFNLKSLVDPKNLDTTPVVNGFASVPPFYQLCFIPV
Cytochrome P450 2D6, sequence (P10635 whole entry): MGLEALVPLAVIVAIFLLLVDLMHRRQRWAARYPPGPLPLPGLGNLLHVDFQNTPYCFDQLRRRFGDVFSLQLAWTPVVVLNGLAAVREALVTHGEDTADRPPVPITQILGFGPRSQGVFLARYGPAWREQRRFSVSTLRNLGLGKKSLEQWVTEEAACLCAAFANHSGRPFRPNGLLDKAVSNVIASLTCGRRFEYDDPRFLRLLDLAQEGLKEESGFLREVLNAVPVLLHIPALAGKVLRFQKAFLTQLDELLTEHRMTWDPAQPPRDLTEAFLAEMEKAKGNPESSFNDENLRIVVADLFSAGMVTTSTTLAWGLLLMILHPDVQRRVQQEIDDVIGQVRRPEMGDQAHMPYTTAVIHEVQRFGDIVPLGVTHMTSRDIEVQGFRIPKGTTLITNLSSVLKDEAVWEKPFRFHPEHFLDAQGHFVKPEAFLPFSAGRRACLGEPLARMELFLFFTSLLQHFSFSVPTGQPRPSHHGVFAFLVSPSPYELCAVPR
Mitogen-activated protein kinase 9, sequence (P45984 whole entry): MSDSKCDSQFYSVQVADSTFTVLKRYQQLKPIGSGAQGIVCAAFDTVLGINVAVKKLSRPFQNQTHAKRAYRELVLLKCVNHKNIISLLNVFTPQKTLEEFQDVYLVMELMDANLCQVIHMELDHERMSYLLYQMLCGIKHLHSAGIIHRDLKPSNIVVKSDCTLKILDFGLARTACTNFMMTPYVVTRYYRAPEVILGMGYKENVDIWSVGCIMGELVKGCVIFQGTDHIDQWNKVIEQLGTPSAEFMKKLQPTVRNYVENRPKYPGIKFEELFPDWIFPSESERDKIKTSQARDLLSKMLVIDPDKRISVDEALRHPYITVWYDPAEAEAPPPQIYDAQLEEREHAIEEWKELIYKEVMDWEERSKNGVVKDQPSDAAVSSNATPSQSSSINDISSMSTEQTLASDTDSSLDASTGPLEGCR
Insulin-like growth factor 1 receptor (Homo sapiens), sequence (P08069 31-736 limits assumed): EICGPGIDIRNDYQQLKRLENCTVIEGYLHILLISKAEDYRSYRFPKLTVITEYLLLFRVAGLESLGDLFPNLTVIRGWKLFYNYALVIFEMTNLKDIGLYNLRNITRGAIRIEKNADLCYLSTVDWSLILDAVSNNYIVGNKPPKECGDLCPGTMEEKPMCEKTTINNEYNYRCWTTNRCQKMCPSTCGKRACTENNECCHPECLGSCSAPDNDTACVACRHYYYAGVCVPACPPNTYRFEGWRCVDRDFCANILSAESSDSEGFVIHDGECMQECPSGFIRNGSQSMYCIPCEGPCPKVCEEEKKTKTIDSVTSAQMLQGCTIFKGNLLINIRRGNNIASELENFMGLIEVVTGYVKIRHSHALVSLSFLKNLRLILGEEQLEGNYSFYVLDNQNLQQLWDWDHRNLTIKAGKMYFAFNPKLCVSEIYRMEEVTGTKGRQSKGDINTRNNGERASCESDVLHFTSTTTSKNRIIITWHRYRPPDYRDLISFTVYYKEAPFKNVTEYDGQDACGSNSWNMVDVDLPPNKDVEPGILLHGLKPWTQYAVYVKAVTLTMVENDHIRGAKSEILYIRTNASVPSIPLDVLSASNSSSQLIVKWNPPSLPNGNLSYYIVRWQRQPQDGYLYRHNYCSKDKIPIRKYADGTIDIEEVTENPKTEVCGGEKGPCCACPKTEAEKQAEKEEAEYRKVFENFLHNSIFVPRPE
Insulin-like growth factor 1 receptor (Homo sapiens), sequence (P08069 741-1367 limits assumed): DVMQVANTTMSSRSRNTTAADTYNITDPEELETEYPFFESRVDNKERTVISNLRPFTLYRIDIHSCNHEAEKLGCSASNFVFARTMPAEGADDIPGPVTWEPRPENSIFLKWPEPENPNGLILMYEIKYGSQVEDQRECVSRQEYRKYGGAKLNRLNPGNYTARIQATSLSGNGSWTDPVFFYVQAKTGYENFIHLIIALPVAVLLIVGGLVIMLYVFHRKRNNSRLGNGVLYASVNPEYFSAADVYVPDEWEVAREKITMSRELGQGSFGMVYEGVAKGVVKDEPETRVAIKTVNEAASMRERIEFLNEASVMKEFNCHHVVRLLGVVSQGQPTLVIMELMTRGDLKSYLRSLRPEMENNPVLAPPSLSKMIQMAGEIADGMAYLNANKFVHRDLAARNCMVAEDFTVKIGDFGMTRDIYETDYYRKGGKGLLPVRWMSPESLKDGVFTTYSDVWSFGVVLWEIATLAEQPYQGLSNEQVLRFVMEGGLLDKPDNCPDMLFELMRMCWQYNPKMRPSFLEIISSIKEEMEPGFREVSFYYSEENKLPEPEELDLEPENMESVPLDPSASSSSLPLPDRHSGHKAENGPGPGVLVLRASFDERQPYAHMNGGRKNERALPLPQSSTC

COc1ccccc1C(=O)c1ccc(Nc2ccc(F)cc2F)cc1
Inhibition (Mus musculus [1]): 0%
pIC50 [2]: 4.42

COc1cc2nc(C)[nH]c2cc1C(=O)c1ccc(Nc2ccc(F)cc2F)cc1
pIC50 (Cytochrome P450 2C9): < 5.70
pIC50 [3]: < 4.10
pIC50 [4]: < 5.00
pIC50 (Cytochrome P450 3A4): < 5.70
pIC50 (Cytochrome P450 1A2): < 5.70
pIC50 (Cytochrome P450 2D6): < 5.70
pIC50 [2]: 5.30

COc1ccc(C#CC(C)(C)N)cc1C(=O)c1ccc(Nc2ccc(F)cc2F)nc1
Swelling (Rattus norvegicus [5]): 52%
Inhibition (Mus musculus [1]): 91%
pIC50 [2]: 5.10

COc1ccc(CCC(C)(C)N)cc1C(=O)c1ccc(Nc2ccc(F)cc2F)cc1
Inhibition (Mus musculus [1]): 0%
pIC50 [2]: 3.95

CC(C)(N)C#Cc1ccc(Cl)c(C(=O)c2ccc(Nc3ccc(F)cc3F)nc2)c1
Swelling (Rattus norvegicus [5]): 36%
Inhibition (Mus musculus [1]): 50%
pIC50 [2]: 4.72

COc1cc2[nH]c(C)nc2cc1C(=O)c1ccc(Nc2ccc(F)cc2F)nc1
Vd [6]: 1.1 L/kg
Swelling (Rattus norvegicus [5]): 70%
bioavailability [7]: 54%
ED50 (Rattus norvegicus [8]): 8.6 mg/kg
Inhibition (Mus musculus [1]): 57%
Cmax [9]: 607 nM
pIC50 [2]: 4.68

COc1ccc(C#CC(C)(C)O)cc1C(=O)c1ccc(Nc2ccc(F)cc2F)nc1
Swelling (Rattus norvegicus [5]): 23%
ED50 (Mus musculus [10]): 23 mg/kg
Inhibition (Mus musculus [1]): 88%
pIC50 [2]: 4.27

O=C(c1ccc(Nc2ccc(F)cc2F)cc1)c1ccccc1Cl
Inhibition (Mus musculus [1]): 6%
pIC50 [2]: 4.96

O=C(c1ccc(Nc2ccc(F)cc2F)nc1)c1ccccc1Cl
pIC50 [2]: 4.00

O=C(c1ccc(Nc2ccc(F)cc2F)nc1)c1cc(Br)ccc1Cl
pIC50 [2]: 3.52

CC(C)(N)CCc1ccc(Cl)c(C(=O)c2ccc(Nc3ccc(F)cc3F)nc2)c1
pIC50 [2]: 3.80

COc1ccc(CCC(C)(C)O)cc1C(=O)c1ccc(Nc2ccc(F)cc2F)nc1
pIC50 [2]: 3.32

COc1cc2[nH]c(C)nc2cc1C(=O)c1ccc(Nc2ccc(F)cc2F)cc1
inhibition [11]: 0%
inhibition [12]: 0%
inhibition [13]: 0%
Swelling (Rattus norvegicus [5]): 50%
inhibition [14]: 0%
Inhibition (Mus musculus [1]): 90%
inhibition [15]: 0%
inhibition [16]: -10%

COc1ccc(CCC2(O)CCN(C)CC2)cc1C(=O)c1ccc(Nc2ccc(F)cc2F)cc1
Inhibition (Mus musculus [1]): 0%
pIC50 [2]: 4.29

CC(C)(N)C#Cc1ccc(Cl)c(C(=O)c2ccc(Nc3ccc(F)cc3F)cc2)c1
Inhibition (Mus musculus [1]): 85%
pIC50 [2]: 5.22

Cc1nc2cc(C(=O)c3ccc(Nc4ccc(F)cc4F)nc3)c(Cl)cc2[nH]1
Swelling (Rattus norvegicus [5]): 40%
Inhibition (Mus musculus [1]): 91%
pIC50 [2]: 5.10

COc1ccc(/C=C/C2(O)CCN(C)CC2)cc1C(=O)c1ccc(Nc2ccc(F)cc2F)cc1
Swelling (Rattus norvegicus [5]): 47%
Inhibition (Mus musculus [1]): 68%
pIC50 [2]: 6.00

Cc1nc2cc(C(=O)c3ccc(Nc4ccc(F)cc4F)cc3)c(Cl)cc2[nH]1
Swelling (Rattus norvegicus [5]): 46%
Inhibition (Mus musculus [1]): 93%
pIC50 [2]: 6.15

COc1ccc(C#CC(C)(C)N)cc1C(=O)c1ccc(Nc2ccc(F)cc2F)cc1
pIC50 [17]: 5.36
pIC50 (Cytochrome P450 2C9): < 5.70
inhibition [12]: 0%
pIC50 [18]: 5.82
inhibition [19]: 0%
pIC50 [3]: < 4.10
pIC50 [4]: < 5.00
pIC50 (Cytochrome P450 3A4): < 5.70
Vd [6]: 9 L/kg
Swelling (Rattus norvegicus [5]): 51%
pIC50 [20]: 5.06
pIC50 (Cytochrome P450 1A2): < 5.70
pIC50 (Cytochrome P450 2D6): < 5.70
inhibition [14]: -10%
bioavailability [7]: 46%
Inhibition (Mus musculus [1]): 95%
Cmax [9]: 59 nM
pIC50 [2]: 4.85
